Cneo AK release = causes C. neoformans cell lysis. adenylate kinase release luminescence, 4 h; normalised: neutral wells 0, clomiphene wells 100. lysis activity, % at 15 µM. actives 0.2% (n = 360,000);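 active means mean lysis activity across replicates of at least 80%, whatever share of replicates individually reach that level; inactive means mean lysis activity below 80%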
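Schedule: static 4 h at 37 °C with compound, 1 h detection; system: C. neoformans cells; benchmarks: Clomiphene as positive control; buffer or medium: fresh YPD medium; measure: luminescence rise reflecting yeast cell lysis; measured by: luminescent adenylate kinase detection reagent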
Mot1-301 SUMO = blocks SUMOylation pathway, rescuing yeast Mot1-301 growth | actives 1% (n = 320,000) | S. cerevisiae Mot1-301 growth rescue, ATP luminescence, 38.5C; percent above DMSO median, 100 means doubled | AID 2716 | growth rescue, % at 18.8 µM;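 active means every valid replicate shows activation above 250% relative to neutral control wells; inactive means the rest, any valid replicate at or below 250%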;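 further: OY570 slx delta 5 strain wells were the positive control but not used for scaling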
C2C12 statin = protects C2C12 myotubes from simvastatin toxicity | AID 602340 | actives 0.78% (n = 330,000) | rescue of ATP level, % at 7.49 µM | ATP luminescence, 48 h; scaled: DMSO 0, geranylgeraniol control 100;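 active means mean ATP rescue above about 67%, or every replicate alone reaching that limit, limit read from the data, passing the limit was not always enough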;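 further: myotubes were challenged with 10 µM simvastatin during compound exposure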
Efflux pump inh = blocks antifungal efflux pumps in multiplex yeast assay | S. cerevisiae Candida pump triplex, Nile Red efflux | inhibition, % at 10 µM | actives 0.44% (n = 330,000) | AID 485275;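 active means plate passing quality check with inhibition over a set limit, or well fluorescence over plate mean plus 4 SD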;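 further: Nile Red retained in pooled yeast measured as flow cytometry median fluorescence; 0% = buffer negative control and 100% = Enniatin B positive control; higher means more Nile Red kept so more efflux inhibition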
The depositor's hits bear a star; x = no result given; + = active, no number; ! = not confirmed by another sample. Sampled rows, rich in hits. Any-hit rate of the full collection: about 1.8%.

SMILES	Cneo AK release	Mot1-301 SUMO	C2C12 statin	Efflux pump inh
COc1cc2c(C(=O)Nc3ccc4c(c3)OCO4)cn(CC(C)C)c(=O)c2cc1OC	x	343*	x	0
COc1ccc(NC(=O)COc2ccc(Br)cc2)c(OC)c1	-2	3	11	0
O=C(Nc1cccc(C(=O)N2CCOCC2)c1)c1cccnc1	-2	4	-13	0
C=CCn1c(SCC(=O)NC2CCCC2)nc2scc(-c3ccco3)c2c1=O	5	85	116*	0
Cc1noc(C)c1S(=O)(=O)Nc1ccc2c(c1)C(=O)N([C@H](C)CO)C[C@H](C)[C@H](CN(C)Cc1ccncc1)O2	91*	x	x	x
Cc1cc(C)n2nc(C(=O)OCC(=O)N(CC(C)C)C3CCS(=O)(=O)C3)nc2n1 (stereo not given)	-2	-12	96*	0
COc1ccc(C(=O)c2nc3c(n2O)CCCC3)cc1OC	-2	354	122*	0
CO[C@H](CN(C)Cc1cc(F)ccc1F)[C@@H](C)CN([C@@H](C)CO)S(=O)(=O)c1ccc(F)cc1	91*	x	-7	x
C[C@H](CO)N1C[C@H](C)[C@H](CN(C)Cc2ccc(C(=O)Nc3ccccc3N)cc2)Oc2ccc(NC(=O)Nc3ccccc3)cc2C1=O	3	x	16	x
Cc1ccc(-n2sc3ccccc3c2=O)cc1S(=O)(=O)N1CCCCC1	-1	18	-108	2.4*
CCOc1ccc(S(=O)(=O)N2CCN(Cc3ccc4c(c3)OCO4)CC2)cc1C	-1	328*	29	0
C[C@H]1CCCCO[C@@H](CN(C)C(=O)NC2CCCCC2)[C@@H](C)CN([C@@H](C)CO)C(=O)c2cc(NC(=O)Nc3cccc4ccccc34)ccc2O1	2	x	96*	x
CCOC(=O)c1c(-c2cccs2)csc1NC(=O)CN1CCOCC1	0	1	93*	0
O=C(NC(=S)Nc1ccccc1N1CCOCC1)c1cccc([N+](=O)[O-])c1	258*	62	x	0
COc1ccc(NC(=O)c2cc(C)no2)cc1OC	x	-27	1	0
CCC(=O)NCCc1nc2ccccc2n1Cc1ccccc1	x	4	124*	0
C[C@H]1CN([C@@H](C)CO)C(=O)Cc2cc(NS(=O)(=O)c3ccc(F)cc3)ccc2O[C@H]1CN(C)S(=O)(=O)c1ccc(F)cc1	100*	x	-17	x
COCC(=O)Nc1ccc2c(c1)C(=O)N(C)C[C@H](OC)[C@@H](C)CN(C(=O)C1CCCC1)[C@@H](C)CO2	1	x	5	x
O=C(CN(Cc1ccccc1C(F)(F)F)C(=O)CNC(=O)c1ccco1)NC1CCCC1	-1	-8	113*	0
CC(CCC(=O)NN)C1CCC2C3CCC4CC(O)CCC4(C)C3CCC12C (stereo not given)	x	x	6	x
COc1cc(S(=O)(=O)N2CCN(C(=O)c3ccccc3F)CC2)c(OC)cc1NC(C)=O	2	x	102*	x
Cc1sc2ncnc(SCC(=O)Nc3ncccc3O)c2c1C	0	30	-18	0
CNC[C@@H]1Oc2cc(C#Cc3ccc(OC)cc3)ccc2S(=O)(=O)N([C@H](C)CO)C[C@H]1C	-1	x	6	x
COc1ccc(N(C(=O)Cn2nnc3ccccc32)C(C(=O)NCc2ccco2)c2cccnc2)cc1 (stereo not given)	0	-7	81*	0
COc1cc2c3c(c1)C1(C(=O)N3C(C)(C)C=C2C)C(C#N)=C(N)Oc2cc(C)oc(=O)c21 (stereo not given)	-2	241	114*	x
SMILES	Cneo AK release	Mot1-301 SUMO	C2C12 statin	Efflux pump inh
O=C(N/N=C/C1CC=CCC1)c1ccc(Cl)cc1O (stereo not given)	3	74	x	0
Cc1cccc(C(=O)O/N=C2\CCS(=O)(=O)c3sccc32)c1	-3	10	5	0
C[C@@]12C(=O)Nc3cc(Cl)ccc3C(=O)N1[C@H]1c3cc(Br)ccc3OC[C@@H]1[C@@H]2c1ccccc1	1	51	-7	0
Clc1ccc(C(Cn2ccnc2)OCc2c(Cl)cccc2Cl)c(Cl)c1 (stereo not given)	-3	346*	-19	0
Cc1c(NC(=O)C(Sc2ccccc2)c2ccccc2)cccc1[N+](=O)[O-] (stereo not given)	-6	3	112*	0
CCC(=O)N1[C@H](CO)[C@H](c2ccccc2)[C@@H]1CN(CC)C(=O)c1cccc(F)c1	99*	x	-17	x
O=C(Cn1nc(-c2ccc(Cl)cc2)c2ccccc2c1=O)NCC1CCCO1 (stereo not given)	0	333*	x	0
CC1(C)NC(=O)N(CC(=O)N2CCN(S(=O)(=O)c3cc(Cl)ccc3Cl)CC2)C1=O	0	14	36	0
Cc1cc(C)cc(NC(=S)N(CCCN2CCN(C)CC2)Cc2cccs2)c1	0	5	-3	0
O=C(NC(=S)Nc1cccc(Cl)c1N1CCCCC1)c1ccco1	-1	0	x	0
CCNC(=O)C[C@H]1C=C[C@@H](NS(=O)(=O)c2ccc(C)cc2)[C@H](CO)O1	-1	x	18	x
CN1CCN(C(=O)c2ccc(CS(=O)(=O)c3c(Cl)cccc3Cl)o2)CC1	0	-14	-1	0
COc1ccc(-c2csc(N(CCCN(C)C)C(=O)c3ccc(C)cc3)n2)cc1	4	-4	0	0
Cc1ccc2nc(-c3ccc(-c4cccc(Cl)c4)cc3)c(NCc3ccccc3)n2c1	1	-18	85*	0
CC(C)NC(=O)Nc1cccc2c1O[C@H](CN(C)C)[C@H](C)CN([C@H](C)CO)C2=O	100*	x	-7	x
COc1ccc(N2CCN(C(c3cc(OC)ccc3OC)c3nnnn3CC3CCCO3)CC2)cc1 (stereo not given)	1	-30	79*	0
Cc1sc2nc(CN(C(=O)c3cccs3)C3CCCC3)[nH]c(=O)c2c1C	0	-2	148*	0
Cc1sc(NC(=O)Cn2nc(C(F)(F)F)cc2C)c(C(=O)OC(C)C)c1C	3	13	-8	0
CC1CCC(NC(=O)c2ccc(Br)o2)CC1 (stereo not given)	-1	x	3	x
CC(C)NC(=O)Nc1ccc2c(c1)C(=O)N([C@H](C)CO)C[C@H](C)[C@H](CN(C)C(=O)Nc1ccccc1)OCCCC[C@H](C)O2	3	x	x	x
CC(=O)NN1C(=O)/C(=C2/Sc3ccccc3N2C)SC1=S	x	0	x	0
COc1ccc(-c2ccc(C(=O)Nc3cccc(C(F)(F)F)c3)c3occc23)c(C)c1	0	x	-1	x
CC1CC(C)(C)NC(=S)N1CCC(=O)NCc1ccc(F)cc1 (stereo not given)	x	-18	x	0
O=[N+]([O-])/C=C1\C=CC=CN1Cc1ccc(Cl)cc1	2	-27	3	0
COc1ccc(CC(C)N2CCN(Cc3ccccc3)CC2)c(OC)c1 (stereo not given)	0	22	96*	0
N#Cc1ccccc1Cn1c(=O)oc2ccccc21	-1	-26	-3	0
Cc1csc2ncc(C(=O)Nc3cccc(C(F)(F)F)c3)c(=O)n12	0	4	107*	0
C[C@@H]1CN([C@H](C)CO)C(=O)c2cc(NC(=O)Nc3ccc(F)cc3)ccc2O[C@@H](C)CCCCO[C@H]1CN(C)S(=O)(=O)c1cccs1	0	x	141*!	x

Bioassay records deposited in PubChem by several laboratories.
